B1: Osa-1-4 twister ribozyme (parent)
chain: CCGCCUAACACUGCCAAUGCCGGUCCCAAGCCCGGAUAAAAGUGGAGGGGGCGG

This data set covers variants of B1. As to the kind of experiment: self-cleavage, relative activity (ratio to wild type); higher = more cleavage; co-transcriptional. An outline of the steps: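 The 48 positions downstream of the cleavage site in a 54-nucleotide Oryza sativa twister ribozyme template were synthesised at 97 % wild-type base and 1 % of each other base. The template was transcribed in vitro at 37 °C for 2 h, with self-cleavage allowed during transcription. Reads with or without upstream sequence after deep sequencing marked cleavage status, and relative activity is fraction cleaved normalised to wild type.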
As for A28U C31U, the self-cleavage stood at 0.19.

Consider A28U C31G, for which the self-cleavage amounted to 0.07. In the case of A28U C31A, the self-cleavage is 0.03. A28U U43G: the self-cleavage worked out at 0.15. Regarding A28U U43C, the self-cleavage was found to be 0.15. A28U U43A: the self-cleavage was 0.28.

A29G C31G: the self-cleavage was found to be 0.05. For A29G C31A, the self-cleavage is 0.02. Next, A29G C31U: 0.12. In the case of A29C A46G, the self-cleavage is 0.02.

For the variant A29C A46C, the self-cleavage was 0.02. For A29C A46U the value was 0.02; for A29G C9U, 0.06; for A29G C9G, 0.09. Regarding A29G C9A, the self-cleavage worked out at 0.05. For A29C G53U the value was 0.03; for A29C G53C, 0.02; for A29C G53A, 0.03. Consider A29G A40U, for which the self-cleavage worked out at 0.15.

In the case of A29G A40G, the self-cleavage amounted to 0.07. For A29G A40C, the self-cleavage is 0.04. A28U C20U: the self-cleavage was 0.95. For A28U C20G the value was 0.09.

As for A28U C20A, the self-cleavage amounted to 0.9. With A29C U12G, the self-cleavage stood at 0.03. For A29C U12A the value was 0.05; for A29C U12C, 0.03; for A29G C27A, 0.06. For A29G C27G the value was 0.06; for A29G C27U, 0.05. Next, A29C G44A: 0.04; A29C G44U: 0.05; A29C G44C: 0.05. Take A28U C21G: the self-cleavage turned out to be 0.07. Turning to A28U C21U, the self-cleavage was 0.93. As to A28U C21A, the self-cleavage came to 0.16. In the case of A29G C25A, the self-cleavage was 0.04. For A29G C25U, the self-cleavage was 0.08. For the variant A29G C25G, the self-cleavage is 0.04. As to A28U G34A, the self-cleavage turned out to be 0.39. For A28U G34U, the self-cleavage amounted to 0.28. For A28U G34C the value was 0.18; for A28U A40U, 0.2.

For the variant A28U A40G, the self-cleavage worked out at 0.24. Next, A28U A40C: 0.04; A29G C20A: 0.33. For the variant A29G C20G, the self-cleavage was determined as 0.04. Consider A29G C20U, for which the self-cleavage is 0.28. With A29G A41G, the self-cleavage was determined as 0.12. Regarding A29G A41U, the self-cleavage turned out to be 0.46. As for A29G A41C, the self-cleavage came out at 0.21.

As to A29C G19C, the self-cleavage is 0.02. For A29C G19A the value was 0.04. Turning to A29C G19U, the self-cleavage was 0.03. A28U G44U: the self-cleavage came to 0.49.

On to A28U G44A, for which the self-cleavage was determined as 0.74. As for A28U G44C, the self-cleavage stood at 0.78. For the variant A28U A8U, the self-cleavage was found to be 0.09. As for A28U A8C, the self-cleavage worked out at 0.06. Next, A28U A8G: 0.18. For A28U C9U the value was 0.57. Consider A28U C9G, for which the self-cleavage amounted to 0.35. For the variant A28U C9A, the self-cleavage stood at 0.16. For A29G the value was 0.4. In the case of A29C, the self-cleavage amounted to 0.05. Take A28U G19A: the self-cleavage amounted to 0.24. Turning to A28U G19C, the self-cleavage came out at 0.07.

A28U G19U: the self-cleavage came to 0.13.

Regarding A28U G45A, the self-cleavage is 0.09. For the variant A28U G45C, the self-cleavage is 0.06.

For A28U G45U, the self-cleavage was found to be 0.07. A29C C21G: the self-cleavage came out at 0.02.

Consider A29C C21A, for which the self-cleavage turned out to be 0.04. Regarding A29C C21U, the self-cleavage came out at 0.06. For A29G C11U, the self-cleavage came to 0.11. Next, A29G C11A: 0.08. A29G C11G: the self-cleavage turned out to be 0.07.

With A29G A8C, the self-cleavage turned out to be 0.04. On to A29G A8G, for which the self-cleavage was determined as 0.11. As to A29G A8U, the self-cleavage stood at 0.07. For the variant A29C C15U, the self-cleavage is 0.03. Turning to A29C C15A, the self-cleavage is 0.02.

Consider A29C C15G, for which the self-cleavage was 0.04. In the case of A29C C14A, the self-cleavage came to 0.02. A29C C14U: the self-cleavage was found to be 0.03. On to A29C C14G, for which the self-cleavage amounted to 0.02. On to A28U U12G, for which the self-cleavage came to 0.11. A28U U12C: the self-cleavage came to 0.13. Turning to A28U U12A, the self-cleavage was found to be 0.38. On to A29C A38C, for which the self-cleavage was found to be 0.04. Next, A29C A38G: 0.04; A29C A38U: 0.03. Next, A28U A41G: 0.29; A28U A41C: 0.79; A28U A41U: 0.93.

Turning to A29C U37C, the self-cleavage worked out at 0.04. Regarding A29C U37A, the self-cleavage turned out to be 0.04. Next, A29C U37G: 0.06.

Regarding A29G G13C, the self-cleavage amounted to 0.01. For the variant A29G G13U, the self-cleavage came out at 0.03. For A29G G13A, the self-cleavage came out at 0.04. Next, A29C A40U: 0.04; A29C A40C: 0.02. Consider A29C A40G, for which the self-cleavage turned out to be 0.02. Consider A29C G34C, for which the self-cleavage amounted to 0.03.

As for A29C G34U, the self-cleavage is 0.03. Consider A29C G34A, for which the self-cleavage was found to be 0.04. As for A29C U43C, the self-cleavage is 0.03. For the variant A29C U43A, the self-cleavage was 0.03. As to A29C U43G, the self-cleavage was determined as 0.05. As for A29G C32G, the self-cleavage is 0.07. On to A29G C32U, for which the self-cleavage stood at 0.06. Consider A29G C32A, for which the self-cleavage is 0.04. For A29C G49C the value was 0.01. Turning to A29C G49U, the self-cleavage is 0.02. Regarding A29C G49A, the self-cleavage was found to be 0.02. As to A29C C31U, the self-cleavage worked out at 0.02.

Regarding A29C C31A, the self-cleavage was found to be 0.02. Consider A29C C31G, for which the self-cleavage was 0.02. As for A29G C52U, the self-cleavage stood at 0.34. In the case of A29G C52A, the self-cleavage amounted to 0.16. Next, A29G C52G: 0.22; A29C C27A: 0.04; A29C C27U: 0.02.

Turning to A29C C27G, the self-cleavage amounted to 0.02.

Take A29C G51A: the self-cleavage came to 0.03. For A29C G51U the value was 0.03; for A29C G51C, 0.02.

With A29G C21A, the self-cleavage is 0.1. Consider A29G C21G, for which the self-cleavage worked out at 0.07. Consider A29G C21U, for which the self-cleavage turned out to be 0.17. As to A29G A38G, the self-cleavage was found to be 0.15.

For A29G A38C, the self-cleavage was found to be 0.16. For A29G A38U, the self-cleavage was 0.16. In the case of A29C A8G, the self-cleavage was found to be 0.03. For A29C A8C the value was 0.04; for A29C A8U, 0.02; for A29G A39G, 0.09.

In the case of A29G A39U, the self-cleavage was found to be 0.11. For the variant A29G A39C, the self-cleavage worked out at 0.06. Next, A28U C14U: 0.14. On to A28U C14G, for which the self-cleavage amounted to 0.07. With A28U C14A, the self-cleavage was determined as 0.05.

In the case of A29C G13A, the self-cleavage is 0.02. Next, A29C G13U: 0.01. In the case of A29C G13C, the self-cleavage amounted to 0.01. Regarding A28U C27A, the self-cleavage stood at 0.09. In the case of A28U C27U, the self-cleavage was found to be 0.15. As for A28U C27G, the self-cleavage was determined as 0.05. Next, A28U G54A: 0.66; A28U G54U: 0.72. Turning to A28U G54C, the self-cleavage is 0.71. For A28U A39C the value was 0.63. For the variant A28U A39G, the self-cleavage was determined as 0.79. Take A28U A39U: the self-cleavage turned out to be 0.76. Next, A29G G22C: 0.12; A29G G22A: 0.11. In the case of A29G G22U, the self-cleavage worked out at 0.06. As to A28U C26U, the self-cleavage turned out to be 0.22. On to A28U C26A, for which the self-cleavage amounted to 0.04. Take A28U C26G: the self-cleavage amounted to 0.1. Regarding A28U G30C, the self-cleavage came out at 0.05. Regarding A28U G30U, the self-cleavage was found to be 0.04. Consider A28U G30A, for which the self-cleavage is 0.04. On to A29C U18C, for which the self-cleavage was 0.04. As to A29C U18A, the self-cleavage worked out at 0.04. A29C U18G: the self-cleavage amounted to 0.06.
